Source: PubChem (several laboratories)
The list is not random: actives were taken first. Their share in the collection is about 2.6%.
PolyA inhibitor – polyadenylation inhibitors in yeast reporter cells, primary screen, luminescence, S. cerevisiae | S. cerevisiae SKY197-pL101 polyadenylation reporter, beta-gal luminescence; efflux-impaired pdr1/pdr3 knockout yeast; score 100 = 6 SD above DMSO | activity score, % at 12 µM | hit rate 0.02% among 300,000;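 active = lowest replicate activity score at least 50, where 100 means six control SD above control mean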;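 note: yeast exposed to compound for 9 h at 30 °C; higher score means more reporter readthrough which indicates perturbed polyadenylation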
AHR act – AHR activators, primary screen, cell-based, luminescence, luciferase reporter, human | Aryl hydrocarbon receptor (Homo sapiens), P35869 | AHR-responsive luciferase reporter cells | activation, % at 5 µM | hit rate 2.5% among 320,000; in the data active = activation above about 47%;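 note: 0% = vehicle wells and 100% = reference agonist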
proCasp7 act – procaspase-7 activators, primary screen, counter-screen for procaspase-3 activator project, biochemical, absorbance, HTS, human; Caspase-7 (Homo sapiens), P55210; recombinant procaspase-7, Ac-DEVD-pNA absorbance 405 nm; D23A/D198A/D206A triple mutant, cannot self-cleave; scale: DMSO 0, 5 µM enzyme 100; activation, % at 8.5 µM; hit rate 0.093% among 330,000; AID 463210, 2010;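 active = percent activation above the screen-wide mean plus 3 SD, cut at about 25% in these data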
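System: Uncleavable procaspase-7 mutant enzyme; Amount: 2 µM procaspase-7 mutant as dispensed; Schedule: 1 h compound preincubation, 2 h substrate cleavage, 25 °C; Measured by: 405 nm absorbance of p-nitroaniline; Evaluation: percent activation from buffer-corrected 0–120 min absorbance change; Control set: low DMSO alone, high DMSO plus 5 µM PC-7.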
procasp3 activ – activators of human procaspase-3 D3A mutant, primary screen, biochemical, absorbance, PC-3 D3A mutant, single concentration; activation, % at 8.5 µM; hit rate 0.11% among 330,000; recombinant procaspase-3 D3A, Ac-DEVD-pNA absorbance 405 nm;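 active = activation above the mean of all tested compounds plus 3 SD, cut at about 21% in these data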;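 note: 0% = DMSO alone and 100% = DMSO wells spiked with extra 5 µM PC-3 D3A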
Target sequence (P42574 whole entry D9A/D28A/D175A): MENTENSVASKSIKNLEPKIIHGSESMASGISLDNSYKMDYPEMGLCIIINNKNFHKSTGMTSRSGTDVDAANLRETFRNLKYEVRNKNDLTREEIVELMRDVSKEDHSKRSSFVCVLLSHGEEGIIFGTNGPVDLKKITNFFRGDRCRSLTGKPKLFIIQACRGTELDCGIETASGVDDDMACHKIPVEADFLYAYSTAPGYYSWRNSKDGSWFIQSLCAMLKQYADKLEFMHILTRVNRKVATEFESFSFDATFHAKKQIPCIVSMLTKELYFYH
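System: Procaspase-3 D3A mutant. Medium: Zinc-free 300 mM NaCl, 50 mM HEPES, 0.01% Triton X-100. Schedule: 1 h preincubation plus 2 h reaction at 25 °C. Measured by: 405 nm absorbance of p-nitroaniline, reads at 0 and 120 min. Read-out: percent activation relative to control range.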
Starred values were filed as active, the others as inactive.

Screening COc1ccccc1NC(=O)c1ccc2c(c1)N(CC#N)C(=O)C(C)(C)O2 returned PolyA inhibitor 0, AHR act 62*, proCasp7 act 4 and procasp3 activ 4.
For COCCn1c(SCC(=O)Nc2ccc(C(C)=O)cc2)nc2c([nH]c3ccccc32)c1=O the results were PolyA inhibitor -14, AHR act 41, proCasp7 act 7 and procasp3 activ 1.
CCC(C)CCN1C(Nc2ccccc2)=NC[C@@H]1C (stereo partly drawn) was read as PolyA inhibitor -11, AHR act 1, proCasp7 act -1 and procasp3 activ 2.
For COc1ccc(Br)cc1/C(C)=N/NC1=NCCN1 the results were PolyA inhibitor 19, AHR act 39, proCasp7 act 0 and procasp3 activ 8.
`Cc1ccc(C(=O)Nc2nc3ccccc3n2CCN2CCCC2)cc1` gave PolyA inhibitor 5, AHR act 47*, proCasp7 act 7 and procasp3 activ 1.
`COc1ccc(OC)c(C(C(=O)NC2CCCCC2)N(C(=O)c2snc(C(N)=O)c2N)c2ccccc2OC)c1` (stereo not drawn) gave PolyA inhibitor -11, AHR act 4, proCasp7 act -4 and procasp3 activ 0.
For CCCCN(CC)CCNC(=O)c1cc2c(-c3ccc(Cl)cc3)nn(C)c2s1 the results were PolyA inhibitor 12, AHR act 43, proCasp7 act 4 and procasp3 activ -2.
For Cc1ccc(O)c(-c2cc(-c3ccccc3F)[nH]n2)c1 the results were PolyA inhibitor -4, AHR act 27, proCasp7 act -8 and procasp3 activ 4.
For CC(=O)Nc1ccc(C2=NN(Cc3nnc(-c4ccccc4)o3)C(=O)SC2)cc1 the results were PolyA inhibitor -12, AHR act 76*, proCasp7 act -7 and procasp3 activ 0.
COc1ccccc1-c1cc2nc(C)cc(C)n2n1 was read as PolyA inhibitor -17, AHR act 49*, proCasp7 act -3 and procasp3 activ -1.
COc1ccc(C(=O)NC(=S)NCc2cccnc2)cc1Cl was read as PolyA inhibitor 2, AHR act 20, proCasp7 act 0 and procasp3 activ 0.
CN(C)C(/C=C/Nc1cccc(Br)c1)=C(C#N)C#N was read as PolyA inhibitor -6, AHR act 3, proCasp7 act 5 and procasp3 activ 0.
Screening COc1ccc2nc(NC(=O)C3CCN(C(=O)c4ccco4)CC3)sc2c1 returned PolyA inhibitor -2, AHR act -8, proCasp7 act -4 and procasp3 activ -5.
`Nc1nc2ccccc2n1C(=O)c1ccccc1` gave PolyA inhibitor -4, AHR act 10, proCasp7 act -2 and procasp3 activ 7.
Screening COc1cccc(OCc2cc(/C=N/NC(=O)c3ccn[nH]3)ccc2OC)c1 returned PolyA inhibitor 12, AHR act 63*, proCasp7 act 6 and procasp3 activ 2.
`Cc1ccc(C(=O)O)cc1NCc1ccncc1` gave PolyA inhibitor -6, AHR act -1, proCasp7 act 0 and procasp3 activ 5.
CCCCn1c(N)c(N(CC(C)C)C(=O)C2CCN(S(=O)(=O)c3ccc(C)cc3)CC2)c(=O)[nH]c1=O was read as PolyA inhibitor 4, AHR act -1, proCasp7 act 2 and procasp3 activ -4.
For Cc1c(C(=O)Nc2nccs2)oc2c(Cl)cccc12 the results were PolyA inhibitor 4, AHR act 55*, proCasp7 act -3 and procasp3 activ 3.
For COc1ccc(CN2CCNC(=O)C2CC(=O)NCC(C)(C)N2CCOCC2)cc1C (stereo not drawn) the results were PolyA inhibitor 2, AHR act 61*, proCasp7 act -5 and procasp3 activ 0.
CC(=O)N1CCC2(CC1)C(C#N)=C(N)Oc1c2sc2nc(C)cc(C)c12 was read as PolyA inhibitor 9, AHR act 5, proCasp7 act 12 and procasp3 activ 7.
Screening CNc1nc(Nc2ccc(Br)cc2)nc(N)c1[N+](=O)[O-] returned PolyA inhibitor -26, AHR act 70*, proCasp7 act 6 and procasp3 activ 3.
`Cc1cc(C)c2nc(-c3cccc(Cl)c3)c(C)c(C(=O)N3CCOCC3)c2c1` gave PolyA inhibitor -24, AHR act 7, proCasp7 act -3 and procasp3 activ -1.
